Experimental data published in ChEMBL document CHEMBL4311975, “Exploration of the antibiotic potentiating activity of indolglyoxylpolyamines” (Eur J Med Chem, 2019).
≈ marks a conversion by molar mass, not a printed value.

Tests used:
Candida albicans = assay: Antifungal activity against Candida albicans ATCC 90028 assessed as growth inhibition incubated for 36 hrs by resazurin dye based assay; format: functional; conditions: ATCC 90028, 36 h
Method in brief: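 Yeast was grown 3 days on YPD agar at 30 °C. Colonies were suspended and diluted in YNB broth to 2.5×10^3 CFU/mL, then added to two-fold compound dilutions (0.008–32 μg/mL final), in duplicate. Plates stood 36 h at 35 °C without shaking. Means, n = 2.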

[1] = tested on: Staphylococcus intermedius; assay: Antibacterial activity against Staphylococcus intermedius 1051997 assessed as growth inhibition incubated for 18 hrs by broth dilution method; format: functional; conditions: Staphylococcus intermedius, 1051997, 18 h
Method in brief: (§1)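 Broth microdilution following CA-SFM recommendations. Inoculum was 10^5 CFU in Mueller-Hinton broth with two-fold serial drug dilutions. Plates were incubated 18 h at 37 °C. MIC was the lowest concentration giving complete inhibition of visible growth. Values are means, n = 3.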

L6 = assay: Cytotoxicity against rat L6 cells measured after 72 hrs by alamar blue assay; format: cell-based; conditions: L6, 72 h
Method in brief: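 Rat L6 myoblasts, 4×10^4/well in RPMI 1640 with L-glutamine and 10% FBS, received seven 3-fold dilutions (90 to 0.123 μg/mL) for 72 h. Alamar Blue was added for 2 h and fluorescence read at ex 536/em 588 nm. Podophyllotoxin served as reference. Means, n = 2.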

Cryptococcus neoformans = assay: Antifungal activity against Cryptococcus neoformans ATCC 208821 assessed as growth inhibition incubated for 36 hrs by resazurin dye based assay; format: functional; conditions: ATCC 208821, 36 h
Method in brief: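 Cryptococcus was grown 3 days on YPD agar at 30 °C, suspended, and diluted in YNB broth to 2.5×10^3 CFU/mL. Cells were exposed to 0.008–32 μg/mL compound (final), in duplicate, for 36 h at 35 °C without shaking. Resazurin (0.006% final) was added for a further 3 h. MIC was read from absorbance at OD570–600. Means, n = 2.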

Pseudomonas aeruginosa [2] = assay: Potentiation of doxycycline-induced antibacterial activity against Pseudomonas aeruginosa ATCC 27853 assessed as concentration required to restore 2 ug/ml doxycycline activity measured after 18 hrs; format: functional
Method in brief: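 Inoculum was 5×10^5 CFU in MHB with two-fold serial dilutions of adjuvant plus fixed doxycycline at 2 μg/mL. […] Repeated independently in triplicate.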

Klebsiella pneumoniae = assay: Antibacterial activity against Klebsiella pneumoniae ATCC 700603 assessed as growth inhibition incubated for 18 hrs by resazurin dye based assay; format: functional
Method in brief: (§2)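 Overnight cultures were diluted 40-fold in MHB and grown 1.5–2 h at 37 °C to mid-log phase. Cells were added at 5×10^5 CFU/mL final to two-fold compound dilutions (0.008–32 μg/mL final), in duplicate, for 18 h at 37 °C. Resazurin (0.001% final) was added for 2 h and MIC read by eye. Means, n = 2.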

Pseudomonas aeruginosa [3] = assay: Antibacterial activity against Pseudomonas aeruginosa ATCC 27853 assessed as growth inhibition incubated for 18 hrs by broth dilution method; format: functional; method in brief: as §1
[4] = Cytotoxicity against human HEK293 cells measured after 20 hrs by resazurin dye based fluorescence assay; format: cell-based
Method in brief: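 HEK293 cells, 5,000/well in DMEM with 10% FBS, were exposed to compound for 20 h at 37 °C, 5% CO2. Resazurin (100 μM final) was added for 3 h, then fluorescence read at ex 560/em 590. Signal was normalised to tamoxifen (74 μg/mL, 0%) and untreated growth (100%), and CC50 came from dose-response fitting. Top dose 32 μg/mL. Means, n = 2.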

[5] = Hemolytic activity against Sprague-Dawley rat RBC assessed as release of hemoglobin at 50 uM incubated for 1 hr relative to control; format: ADME, cell-based, Erythrocyte; conditions: red blood cells (erythrocytes), read-out: Activity
Method in brief: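 Fresh Sprague-Dawley rat erythrocytes were washed in saline and resuspended at 2% v/v. Cells were incubated with compound in DMSO/PBS for 1 h at 37 °C, then centrifuged at 200 g, and supernatant absorbance read at 540 nm. Results were normalised to DMSO/PBS (0%) and 0.1% Triton X-100 (100%). Single-point testing used 50 μM; HC50 came from 10-point curves. Means of three experiments.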

Staphylococcus aureus = assay: Antibacterial activity against Staphylococcus aureus ATCC 25923 assessed as growth inhibition incubated for 18 hrs by broth dilution method; format: functional; conditions: ATCC 25923, 18 h; method in brief: as §1
Acinetobacter baumannii = assay: Antibacterial activity against Acinetobacter baumannii ATCC 19606 assessed as growth inhibition incubated for 18 hrs by resazurin dye based assay; format: functional; conditions: ATCC 19606 = CIP 70.34 = JCM 6841, 18 h; method in brief: as §2
Escherichia coli = assay: Antibacterial activity against Escherichia coli ATCC 25922 assessed as growth inhibition incubated for 18 hrs by broth dilution method; format: functional; method in brief: as §1
[6] = Klebsiella pneumoniae, 700603, 18 h

Compound | MIC (Candida albicans) | MIC [1] [µM] | IC50 (L6) [µM] | MIC (Cryptococcus neoformans) | Activity (Pseudomonas aeruginosa [2]) [µM] | MIC (Klebsiella pneumoniae; [6]) [µM] | MIC (Pseudomonas aeruginosa [3]; ATCC 27853, 18 h) [µM] | CC50 at 20 h [4] [µM] | hemolysis at 1 h, 50 µM [5] [%] | MIC (Staphylococcus aureus) [µM] | MIC (Acinetobacter baumannii) [µM] | MIC (Escherichia coli; ATCC 25922, 18 h) [µM] | MIC (Klebsiella pneumoniae) [µg/mL] | MIC (Pseudomonas aeruginosa [3]) [µM] | MIC (Escherichia coli) [µM]
O=C(NCCCNCCCCNCCCNC(=O)C(=O)c1c[nH]c2cc(F)ccc12)C(=O)c1c[nH]c2cc(F)ccc12.O=C(O)C(F)(F)F.O=C(O)C(F)(F)F | > 39.6 µM | > 200 | 69.1 | 19.8 µM | 25 | > 39.6 | > 200 | 12.5 | 0.3 | 100 | > 39.6 | > 200 | – | – | –
CN[C@@H]1[C@H](O[C@H]2[C@H](O[C@H]3[C@H](O)[C@@H](O)[C@H](N=C(N)N)[C@@H](O)[C@@H]3N=C(N)N)O[C@@H](C)[C@]2(O)C=O)O[C@@H](CO)[C@H](O)[C@H]1O [STREPTOMYCIN] | – | 10.7 (≈ 6.22 µg/mL) | – | – | – | – | 21.5 (≈ 12.5 µg/mL) | – | – | 21.5 (≈ 12.5 µg/mL) | – | 21.5 (≈ 12.5 µg/mL) | – | – | –
OC(Cn1cncn1)(Cn1cncn1)c1ccc(F)cc1F [FLUCONAZOLE] | 0.125 µg/mL | – | – | 8 µg/mL | – | – | – | – | – | – | – | – | – | – | –
COc1cc([C@@H]2c3cc4c(cc3[C@H](O)[C@H]3COC(=O)[C@H]23)OCO4)cc(OC)c1OC [PODOFILOX] | – | – | 0.018 | – | – | – | – | – | – | – | – | – | – | – | –
O=C(NCCCNCCCCNCCCNC(=O)C(=O)c1c[nH]c2cc(Cl)ccc12)C(=O)c1c[nH]c2cc(Cl)ccc12.O=C(O)C(F)(F)F.O=C(O)C(F)(F)F | 38.1 µM | 3.12 | 33.2 | 4.8 µM | 6.25 | 38.1 | 100 | 19.1 | 11.6 | 6.25 | 38.1 | 50 | – | – | –
O=C(NCCCNCCCCNCCCNC(=O)C(=O)c1c[nH]c2ccccc12)C(=O)c1c[nH]c2ccccc12 | > 41.4 µM | > 100 | 60 | 10.3 µM | >50 | > 41.4 | > 100 | > 41.5 | 0 | > 100 | > 41.4 | > 100 | – | – | –
Cc1cccc2c(C(=O)C(=O)NCCCNCCCCNCCCNC(=O)C(=O)c3c[nH]c4c(C)cccc34)c[nH]c12.O=C(O)C(F)(F)F.O=C(O)C(F)(F)F | > 40 µM | 12.5 | 59.6 | 10 µM | 6.25 | > 40 | > 200 | > 40 | 0.1 | 25 | > 40 | > 200 | – | – | –
O=C(NCCCNCCCCNCCCNC(=O)C(=O)c1c[nH]c2ccc(Cl)cc12)C(=O)c1c[nH]c2ccc(Cl)cc12.O=C(O)C(F)(F)F.O=C(O)C(F)(F)F | 38 µM | – | 19.8 | > 38 µM | 14.9 | > 38 | > 100 | 4.73 | 0 | > 200 | > 38 | > 200 | – | – | –
COc1ccc2[nH]cc(C(=O)C(=O)NCCCNCCCCNCCCNC(=O)C(=O)c3c[nH]c4ccc(OC)cc34)c2c1 | > 38.4 µM | 50 (≈ 30.2 µg/mL) | 56 | 19.2 µM | 12.5 | > 38.4 | > 200 | > 38.4 | 0 | 100 (≈ 60.5 µg/mL) | > 38.4 | > 200 | – | – | –
N#Cc1ccc2[nH]cc(C(=O)C(=O)NCCCNCCCCNCCCNC(=O)C(=O)c3c[nH]c4ccc(C#N)cc34)c2c1.O=C(O)C(F)(F)F.O=C(O)C(F)(F)F | > 38.9 µM | > 200 | 37.1 | 38.9 µM | 50 | > 38.9 | > 200 | > 38.9 | 0 | 100 | > 38.9 | > 200 | – | – | –
COC(=O)c1cccc2c(C(=O)C(=O)NCCCNCCCCNCCCNC(=O)C(=O)c3c[nH]c4c(C(=O)OC)cccc34)c[nH]c12.O=C(O)C(F)(F)F.O=C(O)C(F)(F)F | > 36 µM | > 200 | 34.4 | 9 µM | 6.25 | > 36 | 200 | 3.78 | 15 | 25 | > 36 | 200 | – | – | –
Cc1ccc2[nH]cc(C(=O)C(=O)NCCCNCCCCNCCCNC(=O)C(=O)c3c[nH]c4ccc(C)cc34)c2c1.O=C(O)C(F)(F)F.O=C(O)C(F)(F)F | > 40 µM | > 200 | 63.8 | 10 µM | 6.25 | > 40 | 100 | > 40 | 0.3 | 25 | > 40 | 200 | – | – | –
COLISTIN | – | – | – | – | – | – | – | – | – | – | – | – | 0.25 | 1 | 2
COC(=O)c1ccc2[nH]cc(C(=O)C(=O)NCCCNCCCCNCCCNC(=O)C(=O)c3c[nH]c4ccc(C(=O)OC)cc34)c2c1.O=C(O)C(F)(F)F.O=C(O)C(F)(F)F | > 36 µM | 6.25 | 41.8 | > 36 µM | 25 | > 36 | 200 | > 36 | 0 | 100 | > 36 | 200 | – | – | –
COc1ccc2c(C(=O)C(=O)NCCCNCCCCNCCCNC(=O)C(=O)c3c[nH]c4cc(OC)ccc34)c[nH]c2c1 | > 38.4 µM | > 100 | 54 | 19.2 µM | 50 | > 38.4 | > 100 | > 38.4 | 0 | > 100 | > 38.4 | > 100 | – | – | –
O=C(NCCCNCCCCNCCCNC(=O)C(=O)c1c[nH]c2cccc(F)c12)C(=O)c1c[nH]c2cccc(F)c12 | > 55.1 µM | 35 (≈ 20.3 µg/mL) | 167 | > 55.1 µM | 35 | > 55.1 | 140 (≈ 81.3 µg/mL) | > 55 | 0.3 | > 70 | > 55.1 | 100 (≈ 58.1 µg/mL) | – | – | –
N#Cc1ccc2c(C(=O)C(=O)NCCCNCCCCNCCCNC(=O)C(=O)c3c[nH]c4cc(C#N)ccc34)c[nH]c2c1.O=C(O)C(F)(F)F.O=C(O)C(F)(F)F | > 38.9 µM | 25 | 46.9 | 38.9 µM | 50 | > 38.9 | > 200 | > 38.9 | 0 | 100 | > 38.9 | 200 | – | – | –
O=C(NCCCNCCCCNCCCNC(=O)C(=O)c1c[nH]c2c(Cl)cccc12)C(=O)c1c[nH]c2c(Cl)cccc12.O=C(O)C(F)(F)F.O=C(O)C(F)(F)F | > 38.1 µM | – | 7.47 | 19.1 µM | 25 | > 38.1 | 200 | 31.6 | 1.1 | 50 | > 38.1 | 200 | – | – | –
